Measured values published in ChEMBL document CHEMBL1139583, “Design, synthesis and evaluation of racemic 1-(4-hydroxyphenyl)-2-[3-(substituted phenoxy)-2-hydroxy-1-propyl]amino-1-propanol hydrochlorides as novel uterine relaxants” (Bioorg Med Chem Lett, 2005).

Experiments:
Format in all cases: functional
Rattus norvegicus [1] = organism: Rattus norvegicus; experiment: Inhibition of oxytocin induced contraction required for uterine relaxant activity in isolated rat uterus preparation
Rattus norvegicus [2] = organism: Rattus norvegicus; experiment: Delayed onset of labour in rat by comparing with control at 10 mg
Procedure, shortened: (§1)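 Pregnant Sprague–Dawley rats, six per dose group, dosed orally at 10 and 15 mg/kg/day from gestation day 13 to 21. Reference agent given at 10 mg/kg/day p.o. Onset of labour compared with control.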

Rattus norvegicus [3] = organism: Rattus norvegicus; experiment: cAmp released in rat at 10 mg
Procedure, shortened: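 Oral dosing of virgin female Sprague–Dawley rats in oestrus. Rats killed 3 h later. Uterine strips weighed and homogenized in Tris–EDTA, then centrifuged at 12,000g. Supernatant TCA removed by ether extraction and pH set to 7.5. cAMP measured by [³H]cAMP competitive binding assay against 0–16 pmol standards, 2 h at 2–8 °C, charcoal separation, scintillation counting.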

Rattus norvegicus [4] = organism: Rattus norvegicus; experiment: Delayed onset of labour in rat by comparing with control at 15 mg; procedure, shortened: as §1

Structure (SMILES)	IC50 (Rattus norvegicus [1]) [µmol]	Activity (Rattus norvegicus [2]) [h]	Activity (Rattus norvegicus [3]) [pmol]	Activity (Rattus norvegicus [4]) [h]
COCCc1ccc(OCC(O)CNC(C)C(O)c2ccc(O)cc2)cc1.Cl (centres undefined)	6.02	27.1	3.66	33.7
CC(NCC(O)COc1ccc(CC(N)=O)cc1)C(O)c1ccc(O)cc1.Cl (centres undefined)	6.32	24	3.56	31.7
CC(=O)Nc1ccc(OCC(O)CNC(C)C(O)c2ccc(O)cc2)cc1.Cl (centres undefined)	6.07	25	3.48	31.8
CC(=O)Nc1ccc(OCC(O)CNC(C)C(O)c2ccc(O)cc2)c(C(C)=O)c1.Cl (centres undefined)	6.58	23.7	3.53	30.1
CC(COc1ccccc1)NC(C)C(O)c1ccc(O)cc1.Cl (centres undefined) [ISOXSUPRINE HYDROCHLORIDE]	9.15	31.6	5.03	–
